Assay results from the M2OR odorant receptor database.

Assays:
Details in all cases: stereoisomer not certain
OR4C16 (Homo sapiens) = OR4C16 (Homo sapiens) (UniProt Q8NGL9)
Procedure, shortened: (§1)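 Transient luciferase assays in mammalian cell lines were common, though methods varied by source. The values come from published papers and their supplementary material, with extra details from the original authors when needed. Responsive refers to a measured signal the original authors judged statistically different from baseline, and non-responsive (inactive) to the remainder.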

OR4C3 (Homo sapiens) = OR4C3 (Homo sapiens) (UniProt Q8NH37)
Sequence of OR4C3 (Homo sapiens) (Q8NH37 whole entry): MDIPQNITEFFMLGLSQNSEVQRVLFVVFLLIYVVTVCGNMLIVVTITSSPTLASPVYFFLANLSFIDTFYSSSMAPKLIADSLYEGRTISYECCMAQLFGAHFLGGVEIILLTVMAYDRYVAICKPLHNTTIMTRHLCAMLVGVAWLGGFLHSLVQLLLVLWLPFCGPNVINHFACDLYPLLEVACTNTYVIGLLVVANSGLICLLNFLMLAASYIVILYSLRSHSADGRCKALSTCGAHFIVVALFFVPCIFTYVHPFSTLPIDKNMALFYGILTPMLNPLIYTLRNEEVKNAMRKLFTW
Procedure, shortened: as §1

OR4C45 (Homo sapiens) [1] = target: OR4C45 (Homo sapiens) (UniProt A6NMZ5)
Procedure, shortened: as §1
Target sequence in this assay (A6NMZ5 as listed by the source): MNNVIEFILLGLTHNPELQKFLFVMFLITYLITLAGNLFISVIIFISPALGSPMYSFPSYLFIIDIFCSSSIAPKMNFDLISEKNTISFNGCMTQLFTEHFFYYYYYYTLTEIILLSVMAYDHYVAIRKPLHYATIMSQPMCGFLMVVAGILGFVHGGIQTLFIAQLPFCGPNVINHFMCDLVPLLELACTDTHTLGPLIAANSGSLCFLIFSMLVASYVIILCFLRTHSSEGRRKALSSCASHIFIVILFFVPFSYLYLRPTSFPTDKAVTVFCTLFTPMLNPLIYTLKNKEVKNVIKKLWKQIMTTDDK

OR4C46 (Homo sapiens) = OR4C46 (Homo sapiens) (UniProt A6NHA9)
Sequence of OR4C46 (Homo sapiens) (A6NHA9 whole entry): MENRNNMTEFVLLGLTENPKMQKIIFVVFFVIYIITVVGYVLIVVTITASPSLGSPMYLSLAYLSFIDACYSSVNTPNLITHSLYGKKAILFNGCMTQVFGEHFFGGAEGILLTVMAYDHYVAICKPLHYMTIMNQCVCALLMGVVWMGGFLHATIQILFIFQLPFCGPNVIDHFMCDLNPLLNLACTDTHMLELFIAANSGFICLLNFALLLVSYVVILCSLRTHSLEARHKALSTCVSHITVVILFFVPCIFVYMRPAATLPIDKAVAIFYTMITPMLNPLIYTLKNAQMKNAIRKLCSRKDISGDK
Procedure, shortened: as §1

OR4C5 (Homo sapiens) = OR4C5 (Homo sapiens) (UniProt Q8NGB2)
Sequence of OR4C5 (Homo sapiens) (Q8NGB2 whole entry): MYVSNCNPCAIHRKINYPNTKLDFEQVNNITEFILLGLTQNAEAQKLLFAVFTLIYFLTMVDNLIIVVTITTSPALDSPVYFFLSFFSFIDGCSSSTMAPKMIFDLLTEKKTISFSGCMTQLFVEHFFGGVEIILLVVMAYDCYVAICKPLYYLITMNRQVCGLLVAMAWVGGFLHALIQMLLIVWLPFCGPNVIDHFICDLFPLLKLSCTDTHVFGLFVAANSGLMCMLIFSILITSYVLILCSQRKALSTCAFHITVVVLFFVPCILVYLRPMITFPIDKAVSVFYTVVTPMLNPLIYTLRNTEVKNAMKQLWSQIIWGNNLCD
Procedure, shortened: as §1

OR4C6 (Homo sapiens) = OR4C6 (Homo sapiens) (UniProt Q8NH72)
Sequence of OR4C6 (Homo sapiens) (Q8NH72 whole entry): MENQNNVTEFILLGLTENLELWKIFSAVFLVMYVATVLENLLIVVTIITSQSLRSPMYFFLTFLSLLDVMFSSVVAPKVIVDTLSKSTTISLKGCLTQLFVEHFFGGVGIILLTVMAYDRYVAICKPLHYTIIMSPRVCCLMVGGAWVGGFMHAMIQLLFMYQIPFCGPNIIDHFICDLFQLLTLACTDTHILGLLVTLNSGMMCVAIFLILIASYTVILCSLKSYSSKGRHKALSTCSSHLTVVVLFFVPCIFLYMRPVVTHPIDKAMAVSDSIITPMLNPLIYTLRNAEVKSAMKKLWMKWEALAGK
Procedure, shortened: as §1

OR4C3 = test system: OR4C3
Sequence of OR4C3 (as listed by the source): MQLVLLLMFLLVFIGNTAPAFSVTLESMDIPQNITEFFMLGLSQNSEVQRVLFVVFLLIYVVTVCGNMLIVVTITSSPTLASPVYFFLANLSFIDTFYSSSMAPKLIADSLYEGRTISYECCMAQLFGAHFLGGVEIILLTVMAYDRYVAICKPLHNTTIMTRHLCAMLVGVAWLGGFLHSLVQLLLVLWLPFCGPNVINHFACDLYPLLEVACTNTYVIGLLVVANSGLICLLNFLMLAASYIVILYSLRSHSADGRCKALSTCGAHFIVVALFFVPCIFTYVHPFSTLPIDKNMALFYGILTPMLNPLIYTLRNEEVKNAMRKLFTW
Procedure, shortened: as §1

OR4C45 (Homo sapiens) [2] = target: OR4C45 (Homo sapiens) (UniProt A6NMZ5); remark: listed apart in the source
Procedure, shortened: as §1
Target sequence in this assay (A6NMZ5 whole entry): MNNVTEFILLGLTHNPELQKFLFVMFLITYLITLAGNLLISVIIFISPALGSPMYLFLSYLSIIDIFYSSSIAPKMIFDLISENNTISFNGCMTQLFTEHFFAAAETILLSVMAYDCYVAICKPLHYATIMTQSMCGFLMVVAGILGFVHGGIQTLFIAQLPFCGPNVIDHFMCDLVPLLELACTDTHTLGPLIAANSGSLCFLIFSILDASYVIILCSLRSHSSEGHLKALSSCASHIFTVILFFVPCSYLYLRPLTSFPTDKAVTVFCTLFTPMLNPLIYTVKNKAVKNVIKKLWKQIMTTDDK

OR4CB P8T = test system: OR4CB P8T
Sequence of OR4CB P8T (as listed by the source): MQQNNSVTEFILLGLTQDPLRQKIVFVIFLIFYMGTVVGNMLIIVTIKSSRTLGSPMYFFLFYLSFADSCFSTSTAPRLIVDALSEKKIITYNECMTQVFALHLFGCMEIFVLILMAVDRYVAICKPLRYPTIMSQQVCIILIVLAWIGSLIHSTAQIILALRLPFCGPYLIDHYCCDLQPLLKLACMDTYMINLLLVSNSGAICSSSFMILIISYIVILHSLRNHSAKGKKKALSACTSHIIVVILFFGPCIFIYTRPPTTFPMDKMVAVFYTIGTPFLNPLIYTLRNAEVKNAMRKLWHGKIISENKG
Procedure, shortened: as §1

OR4CC = test system: OR4CC
Sequence of OR4CC (as listed by the source): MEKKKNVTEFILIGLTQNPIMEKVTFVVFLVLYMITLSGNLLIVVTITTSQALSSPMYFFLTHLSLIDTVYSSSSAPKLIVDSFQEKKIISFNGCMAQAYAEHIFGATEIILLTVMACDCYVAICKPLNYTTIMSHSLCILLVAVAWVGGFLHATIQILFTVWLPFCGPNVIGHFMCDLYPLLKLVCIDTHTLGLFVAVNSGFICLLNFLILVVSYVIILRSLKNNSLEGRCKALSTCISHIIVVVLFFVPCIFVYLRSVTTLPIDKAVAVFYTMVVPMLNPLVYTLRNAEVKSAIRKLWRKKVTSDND
Procedure, shortened: as §1

Measured: odorant receptor agonist call;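 note: active if original authors judged signal statistically different from baseline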

Sequence of OR4C16 (Homo sapiens) (Q8NGL9 whole entry): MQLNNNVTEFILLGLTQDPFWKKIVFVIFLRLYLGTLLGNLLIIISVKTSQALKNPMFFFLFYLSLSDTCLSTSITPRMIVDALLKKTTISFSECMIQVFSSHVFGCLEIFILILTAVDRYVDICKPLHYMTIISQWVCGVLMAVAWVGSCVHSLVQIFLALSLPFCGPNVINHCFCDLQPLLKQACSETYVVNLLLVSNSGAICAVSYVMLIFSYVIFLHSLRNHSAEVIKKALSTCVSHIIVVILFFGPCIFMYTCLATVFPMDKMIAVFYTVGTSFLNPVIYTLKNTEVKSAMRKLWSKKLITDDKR

Cc1c([N+](=O)[O-])c(C)c([N+](=O)[O-])c(C(C)(C)C)c1[N+](=O)[O-]
inactive: OR4C16 (Homo sapiens) | OR4C3 (Homo sapiens) | OR4C45 (Homo sapiens) [1] | OR4C46 (Homo sapiens) | OR4C5 (Homo sapiens) | OR4C6 (Homo sapiens)

C=CCOC(=O)Cc1ccccc1
not listed: OR4C3 (Homo sapiens) | OR4C45 (Homo sapiens) [1]
inactive: all other assays above
